Assay results reported in PMC10527240 (International journal of biological macromolecules, 2023).

Key:
[1] = target: human FATP2 (Homo sapiens, UniProt O14975); assay: BODIPY-C16 FA uptake in HRPT cells stably expressing human FATP2; assay type: cell-based
[2] = tested on: HRPT cells; assay: Palmitate-induced lipoapoptosis by TUNEL in HRPT cells; assay type: cell-based, human; conditions: for Effect on palmitate-induced lipoapoptosis: drug 5 μM, 2 hr, then palmitate 100 μM, 16 hr
How it was run: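 Immortalized human kidney proximal tubule cells were grown to near confluence on glass coverslips. They were preincubated with test compound (5 μM, 2 hr, 37°C), then albumin-complexed palmitate was added (100 μM, 16 hr, 37°C). Fixed cells were scored by TUNEL under fluorescence microscopy at 400X by blinded operators, ten random fields, one experiment. Mean ± SD; ANOVA.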

Molecule	IC50 [1] [µM]	Effect on palmitate-induced lipoapoptosis [2]	IC50 ([2]; read-out: IC50 for palmitate-induced apoptosis, compound 2 hr 37° C, then palmitate 100 μM, 16 hr) [nM]
CCCCCc1cccc(CC(=O)O)c1 [PBI-4050]	> 500		
O=C1Nc2ccc(Br)cc2C12NN=C(c1ccccc1)S2 (centres unmarked) [Lipofermata]		protective	
Cc1ccc2c(c1)C1(NN=C(c3ccccc3)S1)C(=O)N2 (centres unmarked) [Compound 1]		protective	600
Grassofermata		increased apoptosis	
